Measured values published in ChEMBL document CHEMBL1165950, “Design and synthesis of new potent anticancer pyrazoles with high FLT3 kinase inhibitory selectivity” (Bioorg Med Chem, 2010).

Legend:
Type in all cases: functional
HOP-92 = test: Cytotoxicity against human HOP92 cells assessed as cell growth at 10 uM; details: read-out: Activity
Procedure, shortened: (§1)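 Single-dose NCI-60 screen at 10 µM. Cells were grown in RPMI 1640 with 5% FBS and 2 mM L-glutamine, then treated for 48 h at 37 °C. Protein was measured by SRB staining with absorbance at 515 nm. Percentage growth was recorded, and inhibition percentage was calculated as 100 minus growth percentage.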

786-0 = test: Cytotoxicity against human 786-0 cells assessed as cell growth at 10 uM after 48 hrs by sulforhodamine B assay; details: 786-0, 48 h, read-out: Activity
CCRF-CEM = test: Cytotoxicity against human CCRF-CEM cells assessed as cell growth at 10 uM; details: read-out: Activity; procedure, shortened: as §1
NCI-H460 = test: Cytotoxicity against human NCI-H460 cells assessed as cell growth at 1 uM after 48 hrs by sulforhodamine B assay; details: NCI-H460, 48 h, read-out: Activity
U-251 = test: Cytotoxicity against human U251 cells assessed as cell growth at 10 uM; details: read-out: Activity
Procedure, shortened: (§2)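 NCI-60 screen: cells grown in RPMI 1640 with 5% FBS and 2 mM L-glutamine, plated at 5000–40,000 cells/well according to doubling time, and preincubated 24 h at 37 °C, 5% CO2. The single 10 µM dose (DMSO stock) was added, then incubated 48 h. Cells were TCA-fixed and stained with 0.4% SRB, read at 515 nm, and growth % calculated against time-zero and control plates.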

[1] = Cytotoxicity against human […] cells assessed as cell growth at 10 uM; details: read-out: Activity; procedure, shortened: as §2
UO-31 = test: Cytotoxicity against human UO31 cells assessed as cell growth at 10 uM after 48 hrs by sulforhodamine B assay; details: UO-31, 48 h, read-out: Activity
TK-10 = test: Growth inhibition of human TK10 cells after 48 hrs by sulforhodamine B assay; details: TK-10, 48 h; for CC50: read-out: LC50 (the source's name)
Procedure, shortened: (§3)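 NCI 60-cell screen, five-dose mode. Cells grown in RPMI 1640 with 5% FBS and 2 mM L-glutamine and plated at 5000-40,000 cells/well according to doubling time. After 24 h preincubation, a Tz plate was TCA-fixed. Five concentrations (10-fold or 1/2 log dilutions) were applied for 48 h at 37 °C. SRB staining read at 515 nm. IC50 taken from [(Ti-Tz)/(C-Tz)]×100 = 50.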

CAKI-1 = test: Cytotoxicity against human Caki1 cells assessed as cell growth at 1 uM after 48 hrs by sulforhodamine B assay; details: CAKI-1, 48 h, read-out: Activity
NCI-H226 [2] = test: Growth inhibition of human NCI-H226 cells after 48 hrs by sulforhodamine B assay; details: NCI-H226, 48 h; procedure, shortened: as §3
[3] = Cytotoxicity against human […] cells assessed as cell growth at 10 uM after 48 hrs by sulforhodamine B assay; details: read-out: Activity
SK-MEL-28 [4] = test: Cytotoxicity against human SK-MEL-28 cells assessed as cell growth at 100 nM after 48 hrs by sulforhodamine B assay; details: SK-MEL-28, 48 h, read-out: Activity
DU-145 = test: Cytotoxicity against human DU145 cells assessed as cell growth at 0.01 uM after 48 hrs by sulforhodamine B assay; details: DU-145, 48 h, read-out: Activity
RXF 393 [5] = test: Cytotoxicity against human RXF393 cells assessed as cell growth at 10 uM after 48 hrs by sulforhodamine B assay; details: RXF 393, 48 h, read-out: Activity
SK-MEL-28 [6] = test: Cytotoxicity against human SK-MEL-28 cells assessed as cell growth at 0.001 uM after 48 hrs by sulforhodamine B assay; details: SK-MEL-28, 48 h, read-out: Activity
ACHN = test: Cytotoxicity against human ACHN cells assessed as cell growth at 0.01 uM after 48 hrs by sulforhodamine B assay; details: read-out: Activity
NCI-H226 [7] = test: Cytotoxicity against human NCI-H226 cells assessed as cell growth at 10 uM after 48 hrs by sulforhodamine B assay; details: NCI-H226, 48 h, read-out: Activity
HCC 2998 [8] = test: Cytotoxicity against human HCC2998 cells assessed as cell growth at 10 uM after 48 hrs by sulforhodamine B assay; details: HCC 2998, 48 h, read-out: Activity
NCI-H226 [9] = test: Cytotoxicity against human NCI-H226 cells assessed as cell growth at 0.01 uM after 48 hrs by sulforhodamine B assay; details: NCI-H226, 48 h, read-out: Activity
MCF7 [10] = test: Cytotoxicity against human MCF7 cells assessed as cell growth at 100 nM after 48 hrs by sulforhodamine B assay; details: MCF7, 48 h, read-out: Activity
MCF7 [11] = test: Growth inhibition of human MCF7 cells after 48 hrs by sulforhodamine B assay; details: MCF7, 48 h; procedure, shortened: as §3
RXF 393 [12] = test: Cytotoxicity against human RXF393 cells assessed as cell growth at 1 uM after 48 hrs by sulforhodamine B assay; details: RXF 393, 48 h, read-out: Activity
HCC 2998 [13] = test: Cytotoxicity against human HCC2998 cells assessed as cell growth at 100 nM after 48 hrs by sulforhodamine B assay; details: HCC 2998, 48 h, read-out: Activity
SR [14] = test: Cytotoxicity against human SR cells assessed as cell growth at 0.01 uM after 48 hrs by sulforhodamine B assay; details: read-out: Activity
HCC 2998 [15] = test: Cytotoxicity against human HCC2998 cells assessed as cell growth at 1 uM after 48 hrs by sulforhodamine B assay; details: HCC 2998, 48 h, read-out: Activity
MCF7 [16] = test: Cytotoxicity against human MCF7 cells assessed as cell growth at 1 uM after 48 hrs by sulforhodamine B assay; details: MCF7, 48 h, read-out: Activity
SR [17] = test: Cytotoxicity against human SR cells assessed as cell growth at 0.001 uM after 48 hrs by sulforhodamine B assay; details: read-out: Activity
SR [18] = test: Cytotoxicity against human SR cells assessed as cell growth at 100 nM after 48 hrs by sulforhodamine B assay; details: read-out: Activity
HCT-116 = test: Cytotoxicity against human HCT116 cells assessed as cell growth at 100 nM after 48 hrs by sulforhodamine B assay; details: HCT-116, 48 h, read-out: Activity
SK-MEL-28 [19] = test: Cytotoxicity against human SK-MEL-28 cells assessed as cell growth at 1 uM after 48 hrs by sulforhodamine B assay; details: SK-MEL-28, 48 h, read-out: Activity
MCF7 [20] = test: Cytotoxicity against human MCF7 cells assessed as cell growth at 0.001 uM after 48 hrs by sulforhodamine B assay; details: MCF7, 48 h, read-out: Activity
NCI-H226 [21] = test: Cytotoxicity against human NCI-H226 cells assessed as cell growth at 1 uM after 48 hrs by sulforhodamine B assay; details: NCI-H226, 48 h, read-out: Activity
KM12 = test: Cytotoxicity against human KM12 cells assessed as cell growth at 10 uM; details: read-out: Activity; procedure, shortened: as §2
RXF 393 [22] = test: Cytotoxicity against human RXF393 cells assessed as cell growth at 0.001 uM after 48 hrs by sulforhodamine B assay; details: RXF 393, 48 h, read-out: Activity
HCC 2998 [23] = test: Growth inhibition of human HCC2998 cells after 48 hrs by sulforhodamine B assay; details: HCC 2998, 48 h; procedure, shortened: as §3
MDA-MB-435 = test: Cytotoxicity against human MDA-MB-435 cells assessed as cell growth at 0.01 uM after 48 hrs by sulforhodamine B assay; details: MDA-MB-435, 48 h, read-out: Activity
[24] = read-out: LC50 (the source's name)

Q: What does the source list for `COc1cc(C)cc(-c2c(-c3ccnc(-c4ccc(N(C)C)cc4)c3)cnn2CC#N)c1`?
A: growth at 10 µM (HOP-92): 29.1%; growth at 10 µM (786-0): 6%; growth at 10 µM (CCRF-CEM): 3.55%; growth at 1 µM (NCI-H460): -53%; growth at 10 µM (U-251): 11.2%; growth at 10 µM [1]: 0.08%; growth at 10 µM (UO-31): 7%; GI50 (TK-10): 0.636 µM; TGI (TK-10): > 100 µM; CC50 (TK-10): > 100 µM; growth at 1 µM (CAKI-1): -21%

Q: Which GI50 (NCI-H226 [2]) does the source give for `Cc1cc(O)cc(-c2nn(CC#N)cc2-c2ccnc(-c3ccc(N(C)C)cc3)c2)c1` here?
A: The GI50 was 4.18 µM.

Q: And the TGI (NCI-H226 [2])?
A: Its TGI is 21.8 µM.

Q: And the CC50 (NCI-H226 [2]; [24])?
A: The CC50 was over 100 µM.

Q: What about the growth at 10 µM [3] of the same compound?
A: The growth at 10 µM was -28%.

Q: What about the growth at 0.1 µM (SK-MEL-28 [4]) of the same compound?
A: The growth at 0.1 µM was 96%.

Q: And the growth at 0.01 µM (DU-145)?
A: The growth at 0.01 µM was 97%.

Q: And the growth at 10 µM (RXF 393 [5])?
A: The growth at 10 µM was -46%.

Q: And the growth at 0.001 µM (SK-MEL-28 [6])?
A: The growth at 0.001 µM was 102%.

Q: What about the growth at 10 µM (HOP-92) of the same compound?
A: The growth at 10 µM was 32.4%.

Q: What about the growth at 0.01 µM (ACHN) of the same compound?
A: Its growth at 0.01 µM is 82%.

Q: And the growth at 10 µM (NCI-H226 [7])?
A: Its growth at 10 µM is -38%.

Q: And the growth at 10 µM (HCC 2998 [8])?
A: Its growth at 10 µM is -98%.

Q: And the growth at 0.01 µM (NCI-H226 [9])?
A: The growth at 0.01 µM was 94%.

Q: What about the growth at 0.1 µM (MCF7 [10]) of the same compound?
A: The growth at 0.1 µM was 50%.

Q: What about the GI50 (MCF7 [11]) of the same compound?
A: The GI50 was 975 nM.

Q: And the LC50 (MCF7 [11])?
A: Its LC50 is 69.9 µM.

Q: What about the TGI (MCF7 [11]) of the same compound?
A: Its TGI is 13.9 µM.

Q: And the growth at 1 µM (RXF 393 [12])?
A: Its growth at 1 µM is -32%.

Q: What about the growth at 0.1 µM (HCC 2998 [13]) of the same compound?
A: The growth at 0.1 µM was 87%.

Q: What about the growth at 10 µM (786-0) of the same compound?
A: Its growth at 10 µM is -49%.

Q: What about the growth at 0.01 µM (SR [14]) of the same compound?
A: The growth at 0.01 µM was 93%.

Q: And the growth at 1 µM (HCC 2998 [15])?
A: Its growth at 1 µM is 13%.

Q: And the growth at 1 µM (MCF7 [16])?
A: Its growth at 1 µM is 10%.

Q: What about the growth at 0.001 µM (SR [17]) of the same compound?
A: Its growth at 0.001 µM is 93%.

Q: And the growth at 0.1 µM (SR [18])?
A: Its growth at 0.1 µM is 74%.

Q: And the growth at 10 µM (CCRF-CEM)?
A: The growth at 10 µM was 40.3%.

Q: What about the growth at 0.1 µM (HCT-116) of the same compound?
A: Its growth at 0.1 µM is 87%.

Q: And the growth at 1 µM (SK-MEL-28 [19])?
A: The growth at 1 µM was 32%.

Q: What about the growth at 10 µM (U-251) of the same compound?
A: Its growth at 10 µM is 17.1%.

Q: And the growth at 10 µM [1]?
A: Its growth at 10 µM is 41.6%.

Q: And the growth at 0.001 µM (MCF7 [20])?
A: Its growth at 0.001 µM is 97%.

Q: And the growth at 1 µM (NCI-H226 [21])?
A: The growth at 1 µM was 19%.

Q: What about the growth at 10 µM (UO-31) of the same compound?
A: Its growth at 10 µM is -19%.

Q: What about the GI50 (TK-10) of the same compound?
A: The GI50 was 8.4 µM.

Q: And the TGI (TK-10)?
A: Its TGI is 57.8 µM.

Q: What about the CC50 (TK-10) of the same compound?
A: Its CC50 is over 100 µM.

Q: And the growth at 10 µM (KM12)?
A: The growth at 10 µM was 27.3%.

Q: What about the growth at 0.001 µM (RXF 393 [22]) of the same compound?
A: The growth at 0.001 µM was 100%.

Q: What about the growth at 1 µM (CAKI-1) of the same compound?
A: The growth at 1 µM was 9%.

Q: What about the GI50 (HCC 2998 [23]) of the same compound?
A: Its GI50 is 3.19 µM.

Q: And the TGI (HCC 2998 [23])?
A: Its TGI is 13.2 µM.

Q: What about the CC50 (HCC 2998 [23]; [24]) of the same compound?
A: The CC50 was 37.2 µM.

Q: What about the growth at 0.01 µM (MDA-MB-435) of the same compound?
A: The growth at 0.01 µM was 91%.
